Assay results: ChEMBL document CHEMBL2203283, “Novel coumarin derivatives bearing N-benzyl pyridinium moiety: potent and dual binding site acetylcholinesterase inhibitors” (Bioorg Med Chem, 2012)
Values after ≈ are worked out from the molar mass of the structure shown.

Assays:
Acetylcholinesterase = Acetylcholinesterase (Electrophorus electricus, UniProt O42275); experiment: Inhibition of electric eel AChE using acetylthiocholine iodide as substrate by Ellman's method
[1] = Selectivity ratio of IC50 for equine serum BuChE to IC50 for electric eel AChE
Outline: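 Ellman assay with electric eel AChE and equine serum BuChE, run by the same method. Compounds are diluted in 0.1 M phosphate buffer, pH 8.0, and preincubated 15 min at 25 °C. Substrate is acetylthiocholine iodide with DTNB, read as absorbance rate at 412 nm over 6 min. Five concentrations are tested in triplicate, with IC50 taken graphically. Ratio = IC50(BuChE)/IC50(AChE).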

[2] = system: Radical scavenging activity; experiment: Antioxidant activity of compound assessed as DPPH radical scavenging activity; format: functional
Outline: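 DPPH radical scavenging: compounds at five concentrations across a 0–25 range in methanol, mixed with 0.3 mM DPPH ethanol solution and left 30 min in the dark at room temperature. Absorbance read at 518 nm, with a compound-plus-methanol reading blank and a DPPH-plus-methanol negative control. % inhibition = [(A_B−A_A)/A_B]×100; IC50 calculated; ascorbic acid as reference.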

Cholinesterase = Cholinesterase (Equus caballus, UniProt P81908); experiment: Inhibition of equine serum BuChE using acetylthiocholine iodide as substrate by Ellman's method
[3] = Antioxidant activity of compound assessed as ferric reducing antioxidant power; format: functional
Outline: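 Modified FRAP assay. Reagent mixed from 300 mM acetate buffer pH 3.6, 10 mM TPTZ in 40 mM HCl, and 20 mM ferric chloride hexahydrate solution. Ascorbic acid and BHT served as references.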

Sequence of Acetylcholinesterase (O42275 whole entry): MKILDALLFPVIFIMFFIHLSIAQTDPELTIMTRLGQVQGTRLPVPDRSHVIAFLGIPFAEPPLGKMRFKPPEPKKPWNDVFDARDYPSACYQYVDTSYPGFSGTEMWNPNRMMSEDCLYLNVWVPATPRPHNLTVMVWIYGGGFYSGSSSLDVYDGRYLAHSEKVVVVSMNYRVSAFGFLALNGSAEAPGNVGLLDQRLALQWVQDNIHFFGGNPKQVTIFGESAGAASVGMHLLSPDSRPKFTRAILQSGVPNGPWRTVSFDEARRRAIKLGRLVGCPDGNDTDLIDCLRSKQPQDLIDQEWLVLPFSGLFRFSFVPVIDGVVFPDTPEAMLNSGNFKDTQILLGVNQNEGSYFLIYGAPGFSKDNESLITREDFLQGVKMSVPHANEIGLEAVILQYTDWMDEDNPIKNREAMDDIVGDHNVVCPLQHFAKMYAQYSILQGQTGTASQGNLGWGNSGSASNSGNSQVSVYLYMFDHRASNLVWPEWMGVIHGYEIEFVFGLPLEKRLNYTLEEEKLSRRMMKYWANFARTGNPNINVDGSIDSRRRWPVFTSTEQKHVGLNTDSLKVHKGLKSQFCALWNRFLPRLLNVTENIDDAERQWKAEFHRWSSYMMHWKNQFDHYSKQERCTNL
Sequence of Cholinesterase (P81908 whole entry): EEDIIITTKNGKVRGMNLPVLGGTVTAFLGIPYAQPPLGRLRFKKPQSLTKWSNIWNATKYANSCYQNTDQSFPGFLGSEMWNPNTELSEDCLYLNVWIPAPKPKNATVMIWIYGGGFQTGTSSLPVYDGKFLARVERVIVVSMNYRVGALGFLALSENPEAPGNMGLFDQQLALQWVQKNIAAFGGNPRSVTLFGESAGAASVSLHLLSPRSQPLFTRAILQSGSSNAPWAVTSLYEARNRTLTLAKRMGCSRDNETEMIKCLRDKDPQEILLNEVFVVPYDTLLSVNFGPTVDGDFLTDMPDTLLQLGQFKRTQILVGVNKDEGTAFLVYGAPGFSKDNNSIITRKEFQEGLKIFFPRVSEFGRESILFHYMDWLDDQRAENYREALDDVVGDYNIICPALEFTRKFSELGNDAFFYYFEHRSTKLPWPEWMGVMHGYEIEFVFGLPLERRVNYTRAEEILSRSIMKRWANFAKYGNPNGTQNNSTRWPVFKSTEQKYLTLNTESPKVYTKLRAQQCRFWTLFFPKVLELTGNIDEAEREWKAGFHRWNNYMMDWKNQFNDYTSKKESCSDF

| Structure (SMILES) | IC50 (Acetylcholinesterase) | Ratio IC50 [1] | IC50 [2] | IC50 (Cholinesterase) | Activity [3] |
| --- | --- | --- | --- | --- | --- |
| COc1cccc2cc(C(=O)/C=C/c3cc[n+](Cc4ccc(C)cc4)cc3)c(=O)oc12.[Cl-] | 3650 nM | 7.4 | > 25 µg/mL | 27000 nM | < 150 |
| O=C(/C=C/c1cc[n+](Cc2ccccc2F)cc1)c1cc2ccccc2oc1=O.[Cl-] | 540 nM | 1.57 | > 25 µg/mL | 848 nM | < 150 |
| COc1cccc2cc(C(=O)/C=C/c3cc[n+](Cc4ccccc4F)cc3)c(=O)oc12.[Br-] | 26 nM | 12.6 | > 25 µg/mL | 329 nM | < 150 |
| COc1cccc2cc(C(=O)/C=C/c3cc[n+](Cc4cccc(Cl)c4Cl)cc3)c(=O)oc12.[Cl-] | 120 nM | 57 | > 25 µg/mL | 6800 nM | < 150 |
| COc1cccc2cc(C(=O)/C=C/c3cc[n+](Cc4c(F)cccc4[N+](=O)[O-])cc3)c(=O)oc12.[Cl-] | 330 nM | 2.1 | > 25 µg/mL | 685 nM | < 150 |
| O=C(/C=C/c1cc[n+](Cc2ccc(F)cc2)cc1)c1cc2cc(Br)ccc2oc1=O.[Cl-] | 0.46 nM | 1070 | > 25 µg/mL | 494 nM | < 150 |
| O=C(/C=C/c1cc[n+](Cc2ccccc2F)cc1)c1cc2cc(Br)ccc2oc1=O.[Cl-] | 0.11 nM | 4440 | > 25 µg/mL | 489 nM | < 150 |
| COc1ccc(C[n+]2ccc(/C=C/C(=O)c3cc4cccc(OC)c4oc3=O)cc2)cc1.[Cl-] | 1470 nM | 0.7 | > 25 µg/mL | 971 nM | < 150 |
| COc1cccc2cc(C(=O)/C=C/c3cc[n+](Cc4cccc(Cl)c4)cc3)c(=O)oc12.[Cl-] | 86 nM | 6.5 | > 25 µg/mL | 560 nM | < 150 |
| COc1cccc2cc(C(=O)/C=C/c3cc[n+](Cc4ccc(F)cc4)cc3)c(=O)oc12.[Cl-] | 472 nM | 1.97 | > 25 µg/mL | 931 nM | < 150 |
| COc1cccc2cc(C(=O)/C=C/c3cc[n+](Cc4ccc(CCl)cc4)cc3)c(=O)oc12.[Cl-] | 1600 nM | 9.4 | > 25 µg/mL | 15100 nM | < 150 |
| COc1cccc2cc(C(=O)/C=C/c3cc[n+](Cc4ccc(Cl)c(Cl)c4)cc3)c(=O)oc12.[Cl-] | 440 nM | 13.6 | > 25 µg/mL | 5790 nM | < 150 |
| COc1cccc2cc(C(=O)/C=C/c3cc[n+](Cc4ccccc4)cc3)c(=O)oc12.[Cl-] | – | – | > 25 µg/mL | – | < 150 |
| COc1cccc2cc(C(=O)/C=C/c3cc[n+](Cc4ccccc4C)cc3)c(=O)oc12.[Cl-] | 0.16 nM | 2140 | > 25 µg/mL | 342 nM | < 150 |
| O=C(/C=C/c1cc[n+](Cc2ccc(F)cc2)cc1)c1cc2ccccc2oc1=O.[Cl-] | 760 nM | 1.2 | > 25 µg/mL | 910 nM | < 150 |
| COc1cccc2cc(C(=O)/C=C/c3cc[n+](Cc4cccc(F)c4)cc3)c(=O)oc12.[Cl-] | 0.47 nM | 4470 | > 25 µg/mL | 2100 nM | < 150 |
| COc1cccc2cc(C(=O)/C=C/c3cc[n+](Cc4cccc(C#N)c4)cc3)c(=O)oc12.[Br-] | 76 nM | 13.1 | > 25 µg/mL | 1000 nM | < 150 |
| O=C1O[C@H]([C@@H](O)CO)C(O)=C1O [ASCORBIC ACID] | – | – | 3.6 µg/mL (≈ 20.4 µM) | – | 1890 |
| COc1cccc2cc(C(=O)/C=C/c3cc[n+](Cc4ccccc4Cl)cc3)c(=O)oc12.[Cl-] | 0.46 nM | 272 | > 25 µg/mL | 125 nM | < 150 |
| COc1cccc2cc(C(=O)/C=C/c3cc[n+](Cc4cccc(C)c4)cc3)c(=O)oc12.[Cl-] | 800 nM | 14 | > 25 µg/mL | 11200 nM | < 150 |
